Assay results reported in PMC3268818 (Journal of Molecular Biology, 2011).

How the values were obtained:
[1] = SEC-coupled analytical light scattering; type: physicochemical, human; conditions: for oligomeric state in solution / Mw/Mn / dimer fraction / Rg/Rh / approximate mass of higher-order oligomer: ALS; for oligomeric state in solution / Rh / Mn / Mw/Mn / Mw / dimer fraction / Rg / Rg/Rh: pH 8, 10°C; for Rh: hydrodynamic radius, ALS (DLS); for Rh / Mn / Mw / Rg: at least three independent measurements; for Rh / Mn / Mw/Mn / Mw / Rg / Rg/Rh: ± one standard deviation; for Mn: number-average molar mass; for Mn / Mw / Rg: ALS (SLS); for Mw/Mn: polydispersity; for Mw: weighted-average molar mass; for Rg: radius of gyration; for Rg/Rh: shape ratio
How it was run: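 His-tagged human BclXL (residues 1–233 or 1–200) was expressed in E. coli and purified by Ni-NTA then SEC. It was run at 10–50μM starting concentration in 50mM sodium phosphate, 100mM NaCl, 1mM EDTA, 5mM β-mercaptoethanol, pH 8.0, on Superdex 200 at 1ml/min and 10°C. Mw, Mn and Rg came from triple-angle SLS (Zimm fit); Rh came from DLS at 90° (Stokes-Einstein). n≥3, ±SD.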

BclXL_FL [2] = test: Steady-state fluorescence; parameters: species or system human; conditions: BclXL_FL alone, 5μM; SSF, excitation 290nm, pH 8.0, 25 °C
BclXL_FL [3] = test: TEM of negatively-stained BclXL_FL; parameters: species or system human; conditions: 25μM BclXL_FL alone; 50mM Sodium phosphate, pH 8.0, negative staining
How it was run: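 Full-length His-tagged human BclXL (residues 1–233) was expressed in E. coli and purified by Ni-NTA and SEC. It was imaged at 25μM, alone or with a 10-molar excess of a 20-mer BH3 peptide, in 50mM sodium phosphate pH 8.0. Samples were negatively stained and viewed by TEM at 80kV and 105,000 magnification.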

BclXL_FL [4] = test: DSC thermal stability of BclXL_FL; type: physicochemical, human; conditions: BclXL_FL alone, 50mM Sodium phosphate, pH 8.0, 10–50μM protein, 40–120°C, 1°C/min, 3atm, repeated at least three times

BclXL_dTM: BclXL in which the TM domain is deleted (residues 1–200), human, with an N-terminal His-tag, expressed in Escherichia coli
oligomeric state in solution [1]: largely monomeric in solution
Rh ([1]; Dimer): 41 ± 3 Å
Mn ([1]; Dimer): 54 ± 2 kD
Mw/Mn ([1]; Dimer): 1.00 ± 0.01
Mw ([1]; Dimer): 54 ± 2 kD
Rh ([1]; Monomer): 33 ± 2 Å
Mn ([1]; Monomer): 28 ± 2 kD
Mw/Mn ([1]; Monomer): 1.00 ± 0.00
dimer fraction [1]: minor fraction

BclXL_FL: Full-length BclXL (residues 1–233), human, with an N-terminal His-tag, expressed in Escherichia coli
oligomeric state in solution [1]: predominantly associates into higher-order oligomers
Rh ([1]; Dimer): 47 ± 2 Å
Mn ([1]; Dimer): 61 ± 3 kD
Mw/Mn ([1]; Dimer): 1.01 ± 0.01
Mw ([1]; Dimer): 62 ± 3 kD
Rh ([1]; Monomer): 36 ± 1 Å
Mn ([1]; Monomer): 31 ± 1 kD
Mw/Mn ([1]; Monomer): 1.00 ± 0.01
Rh ([1]; Multimer): 99 ± 2 Å
Mn ([1]; Multimer): 321 ± 25 kD
Mw/Mn ([1]; Multimer): 1.14 ± 0.02
Rg ([1]; Multimer): 107 ± 4 Å
Rg/Rh ([1]; Multimer): 1.10 ± 0.01
Mw ([1]; Multimer): 361 ± 26 kD
Rh ([1]; Polymer): 175 ± 6 Å
Mn ([1]; Polymer): 3134 ± 147 kD
Rg ([1]; Polymer): 198 ± 8 Å
Rg/Rh ([1]; Polymer): 1.13 ± 0.02
Mw ([1]; Polymer): 3355 ± 188 kD
oligomer equilibrium on SEC re-analysis ([1]; SEC-resolved fractions re-analyzed on SEC column): reversible monomer-dimer-multimer-polymer equilibrium
dimer fraction [1]: minor fraction
approximate mass of higher-order oligomer ([1]; multimer): ~ 300 kD
approximate mass of higher-order oligomer ([1]; polymer): ~ 3000 kD
intrinsic fluorescence relative to BclXL_dTM (BclXL_FL [2]): much higher than that observed for the BclXL_dTM construct
TEM appearance (BclXL_FL [3]): rod-like appearance in solution
melting temperature (Tm) (BclXL_FL [4]): > 120 °C
